Hits are enriched below; roughly 3% of the tested compounds scored in any of these assays.
DDE Tn6 FP inh = disrupts Tn6 cyclic peptide binding to fibrin D-Dimer-E complex. P02675. Fibrin DD(E) TRITC-Tn6 fluorescence polarization displacement. inhibition, % at 8.3 µM. hit rate 0.21% among 370,000;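 active = inhibition above a per-campaign cutoff: mean of compounds within control limits plus 3 SD, cut at about 15% in these data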;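 also: 0% = median of all compound wells on the plate and 100% = blocking peptide control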
KLK7 zymogen act = activates the human kallikrein-7 zymogen. P49862. purified proKLK7, EDANS-DABCYL substrate fluorescence; 100% is mature enzyme control, 0% vehicle. activation, % at 7 µM. hit rate 0.9% among 370,000;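 active = activation above the mean of all tested compounds plus 3 SD, computed per campaign excluding outliers beyond control limits, cut at about 13% in these data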
DDE Tn7 FP inh = inhibitors of Tn7 peptide binding to human fibrin DD(E); P02675; FP displacement of FITC-Tn7 peptide from fibrin DD(E); 0% = median of compound wells per plate; inhibition, % at 8.3 µM; hit rate 0.13% among 370,000; AID 720508;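 active = inhibition above the mean of compounds falling within the control limits plus 3 SD of them, cut at about 14% in these data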;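 also: 0% = plate median of compound wells and 100% = 10 µM Aha-Tn7 peptide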
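assay system = human clot-derived fibrin DD(E) complex | quantity = Fibrin-DD(E) at 2 µM final | timing = 10 min preincubation, 3 h with tracer, room temperature | signal = fluorescence polarization | measure = percent inhibition | benchmarks = high control wells with 10 µM unlabelled Aha-Tn7 peptide (full inhibition) | replicates = singlicate testing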
PLCg1 inh = blocks human PLC-gamma1 enzyme activity; P19174; purified PLC-gamma1, fluorogenic substrate, fluorescence; hit rate 0.84% among 370,000; inhibition, % at 12.2 µM; in the data active = inhibition above about 9.5%
PLC-beta3 inh = inhibitors of human phospholipase C beta3. Q01970. Purified PLC-beta3, fluorogenic substrate, fluorescence. inhibition, % at 12.2 µM. hit rate 0.18% among 370,000. AID 720704;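 also: 0% = median of compound wells on plate and 100% = full blocker control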
CendR NRP1 mod = alters CendR peptide binding to human NRP-1; FAM-RPARPAR peptide binding to NRP-1, fluorescence polarization; inhibition, % at 25 µM; hit rate 0.85% among 360,000; AID 602438;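 active = inhibition or corrected inhibition above about 18%, plus a signal ratio from 0.5 to 1.5, limit read from the data, passing the limit was not always enough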
Target sequence (O14786 whole entry, looked up): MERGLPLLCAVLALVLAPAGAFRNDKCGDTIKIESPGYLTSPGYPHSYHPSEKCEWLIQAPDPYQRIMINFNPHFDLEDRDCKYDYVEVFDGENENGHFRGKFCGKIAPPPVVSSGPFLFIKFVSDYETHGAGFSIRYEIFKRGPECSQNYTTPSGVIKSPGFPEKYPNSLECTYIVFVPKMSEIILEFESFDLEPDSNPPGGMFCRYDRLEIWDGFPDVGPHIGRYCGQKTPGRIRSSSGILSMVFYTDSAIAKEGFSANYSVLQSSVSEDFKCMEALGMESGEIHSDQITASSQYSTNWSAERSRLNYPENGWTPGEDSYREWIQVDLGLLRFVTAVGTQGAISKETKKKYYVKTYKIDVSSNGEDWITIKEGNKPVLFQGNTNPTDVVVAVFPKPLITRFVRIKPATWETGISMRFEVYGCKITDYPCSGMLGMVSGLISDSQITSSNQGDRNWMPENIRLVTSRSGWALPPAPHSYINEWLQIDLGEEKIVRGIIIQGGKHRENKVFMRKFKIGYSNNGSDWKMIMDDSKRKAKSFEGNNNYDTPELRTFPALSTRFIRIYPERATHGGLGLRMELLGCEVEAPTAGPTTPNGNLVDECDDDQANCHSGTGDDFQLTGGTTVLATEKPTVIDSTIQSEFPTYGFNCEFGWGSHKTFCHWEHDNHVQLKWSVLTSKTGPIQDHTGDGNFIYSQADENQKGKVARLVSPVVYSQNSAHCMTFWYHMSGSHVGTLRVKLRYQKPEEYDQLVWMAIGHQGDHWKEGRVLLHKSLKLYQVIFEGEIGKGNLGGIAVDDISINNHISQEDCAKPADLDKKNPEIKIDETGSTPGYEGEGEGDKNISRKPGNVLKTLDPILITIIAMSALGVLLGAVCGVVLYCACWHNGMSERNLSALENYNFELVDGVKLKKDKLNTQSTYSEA
PLCgamma1 ctr = counter-screen for PLC-beta3 inhibitors: inhibitors of human PLC-gamma1; shares compounds with PLCg1 inh; purified PLC-gamma1, fluorogenic substrate, fluorescence; inhibition, % at 12.3 µM; hit rate 3.1% among 3,300; AID 743258; in the data active = inhibition above about 9.5%
PLCbeta3 conf = human PLC-beta3 inhibition, confirmation | shares compounds with PLCg1 inh | purified PLC-beta3, fluorogenic substrate fluorescence | inhibition, % at 12.3 µM | hit rate 1% among 3,300 | AID 743261
* = called active by the depositor; nt = no result given. Rule as the data show it, unless noted: active = inhibition above about 11%; inactive = the rest.

SMILES	DDE Tn6 FP inh	KLK7 zymogen act	DDE Tn7 FP inh	PLCg1 inh	PLC-beta3 inh	CendR NRP1 mod	PLCgamma1 ctr	PLCbeta3 conf
COP(=O)(O)[C@@H](CC(C)C)NC(=O)OCc1ccccc1	10.4	-0.2	9.2	0.2	-0.9	nt	nt	nt
Cc1cc(N2CCOCC2)nc(N2CCOCC2)n1	-5.1	0.0	-3.8	4.1	4.8	14.6	nt	nt
COC(=O)[C@]12C[C@H](CC(=O)N3CCCC3)C(=O)N(Cc3ccco3)C1=C[C@H](COCc1ccccc1)O[C@@H]2C	-0.7	0.5	-1.7	0.9	-0.4	nt	nt	nt
COc1cccc(NC(=S)N2CCCC2c2ccc(OC)c(OC)c2)c1 (configuration not stated)	-2.6	-0.5	0.3	11.3*	-2.2	-4.9	1.8	0.4
O=C1CC(SCCO)C(=O)N1c1ccc(Oc2ccccc2)cc1 (configuration not stated)	6.3	0.2	-5.1	14.6*	3.5	-17.7	-43.2	3.4
c1ccc(CCSc2nnc(-c3cccnc3)n2Cc2ccccc2)cc1	-6.8	-0.3	5.7	1.5	1.6	nt	nt	nt
COC1OC2COC(c3ccccc3)OC2C(OC(=O)c2ccccc2)C1OC(=O)c1ccccc1 (configuration not stated)	-0.8	0.3	2.6	5.0	3.7	-16.5	nt	nt
COc1cccc(C(=O)NNC(=O)CCN2CCN(c3ccccc3)CC2)c1	-0.2	-0.4	-2.9	6.2	12.8*	10.3	-2.1	3.8
Nn1c(Cc2ccccc2F)nnc1SCn1nnc2ccccc2c1=O	-1.8	-0.3	-0.6	11.1*	3.3	-4.2	-5.6	-1.2
COc1cccc(/C=C/C(=O)OCC(=O)Nc2ccc(Cl)c(S(=O)(=O)N(C)C)c2)c1	-6.9	-5.1	1.4	-60.9	-70.0	0.6	nt	nt
COC(=O)[C@]12C[C@H](CC(=O)NCc3ccc(C)o3)C(=O)N(Cc3ccco3)C1=C[C@H](COCc1ccccc1)O[C@@H]2C	-1.3	0.3	-2.9	4.7	4.3	nt	nt	nt
CCn1c(=O)n2n(c1=O)[C@H]1C[N+](Cc3ccc4c(c3)OCO4)=C(N)NC1=C(C)C2	5.4	nt	-7.1	0.5	1.5	nt	nt	nt
Cc1cnc(C(=O)OCC(=O)Nc2ccc(Br)cc2F)cn1	3.0	-0.1	2.0	-3.7	-5.0	-5.2	nt	nt
O=C1c2ccccc2NC(c2ccccn2)N1c1ccc(Cl)cc1 (configuration not stated)	5.7	12.4	-0.9	-462.9	-498.6	2.3	nt	nt
COC(=O)C1=C(C)N(C)C(=NCc2ccc(OC)cc2)NC1c1ccc(C(F)(F)F)cc1 (configuration not stated)	-3.1	-0.4	6.7	2.0	4.4	nt	nt	nt
COc1ccc(S[C@]2(C(=O)N3CCN(c4ncccn4)CC3)CC(=O)N(c3ccccc3)[C@@H]2c2ccc(OC)cc2)cc1	-0.6	0.1	-0.8	2.2	-0.7	nt	nt	nt
COc1cc(NS(=O)(=O)c2ccc(NC(=O)CN3C(=O)c4ccccc4C3=O)cc2)nc(OC)n1	1.5	0.2	-2.3	12.0*	4.5	-10.5	3.3	9.6
O=[N+]([O-])c1cc([N+](=O)[O-])c(Oc2cccnc2Br)cc1NN1CCCCC1	-1.4	0.0	0.6	10.9*	10.3	1.9	5.2	4.5
CCCCCCC(=O)NC1CCCCN(Cc2cccc(Cl)c2)C1=O (configuration not stated)	-3.0	-0.2	-2.2	-0.5	5.8	nt	nt	nt
O=c1c(=O)n(O)c2ccccc2n1O	8.4	-0.5	6.6	12.6*	-1.3	-3.5	-6.0	-2.2
CCc1nc2c(OCCC3CCCCC3)cccn2c1N(C)C(=O)c1ccc(C)cc1	-7.3	1.0	4.8	10.2*	2.9	-5.9	3.8	3.0
O=C(c1cc(Cl)cc(Cl)c1)N1CCC(Oc2cccnc2)CC1	5.7	0.0	-8.6	0.3	0.5	nt	nt	nt
COc1ccc(C(=O)NCC(=O)OC2CCCCC2=O)cc1 (configuration not stated)	-4.0	-0.2	-2.5	8.1	13.6*	-32.4	0.5	0.8
O=[N+]([O-])c1cc([N+](=O)[O-])c(Oc2cccc3ccccc23)cc1NN1CCCCC1	1.2	-1.4	1.8	6.4	2.1	-2.3	nt	nt
CCOC(=O)CC[C@H]1CC[C@]2(CCCN(S(C)(=O)=O)C2)O1	-0.9	0.0	7.2	2.8	6.0	nt	nt	nt
SMILES	DDE Tn6 FP inh	KLK7 zymogen act	DDE Tn7 FP inh	PLCg1 inh	PLC-beta3 inh	CendR NRP1 mod	PLCgamma1 ctr	PLCbeta3 conf
OCCC1CN(Cc2cccc3nonc23)CCN1Cc1ccsc1 (configuration not stated)	-4.9	-0.4	-4.7	10.5*	3.2	-17.5	1.4	0.2
O=C(Nc1ccc(C(F)(F)F)cc1[N+](=O)[O-])O[C@H]1[C@H](Cc2ccccc2)NS(=O)(=O)[C@H]2C[C@@H]3C=C[C@]12O3	-7.4	0.0	-11.0	12.0*	10.3	0.7	-1.9	-1.0
O=C(NCCCN1CCOCC1)c1ccccc1	-4.3	-0.4	-0.3	11.9*	5.5	0.7	-2.3	2.2
O=C(COC(=O)c1n[nH]c2ccccc12)Nc1ccc(S(=O)(=O)N2CCCC2)cc1	5.2	-0.5	-0.7	10.5*	5.2	-11.0	2.4	-0.8
CCOC(=O)CN1C(=O)N(c2ccc(OC)cc2)[C@H]2CC3c4ccccc4C[C@]3(C)[C@@H](C(=O)N(C)C3CCCCC3)C[C@H]21 (some centres not stated)	-5.2	0.5	6.4	1.9	-0.6	nt	nt	nt
Cc1cc(=O)oc(C)c1C(=O)Nc1ccc2ncccc2c1	-4.6	-0.8	2.0	-50.3	-68.2	-16.8	nt	nt
Cc1ccccc1-c1nn[nH]n1	2.7	-0.3	2.1	-0.2	0.9	-1.8	nt	nt
O=C1Nc2ccccc2C12Nc1ccccc1-c1nc3ccccc3n12 (configuration not stated)	-8.1	0.1	-5.9	-16.5	-28.5	-2.4	nt	nt
Nc1nonc1-c1nc2ccccc2n1Cc1ccc(Cl)cc1	-4.2	-0.2	-5.2	10.6*	-5.8	-2.8	-8.3	-6.4
COC(=O)C[C@@H]1CC[C@H]2[C@@H](COc3ccc(NC(=O)c4ccc(Cl)cc4)cc3C(=O)N2C)O1	-4.2	0.2	5.4	12.1*	-51.3	nt	0.1	1.9
COc1cccc(N2CCN(C(=O)CSc3nc4ncccc4[nH]3)CC2)c1	2.0	-0.1	1.4	-0.4	3.0	nt	nt	nt
CCN(CCNCC(O)COc1ccccc1C(C)C)c1cccc(C)c1 (configuration not stated)	-1.9	-0.1	4.1	16.9*	-1.1	4.5	1.3	1.9
CC1CCc2cc(F)ccc2N1C(=O)c1cccs1 (configuration not stated)	5.1	0.6	3.4	-0.6	-2.8	-12.1	nt	nt
Oc1ccc(N=Nc2ccccc2-c2nn[nH]n2)c(O)c1	-20.0	-0.2	1.0	12.0*	2.6	9.5	7.1	2.8
Cc1ccc(OCC(=O)OCc2c(C)noc2C)cc1C	4.2	0.9	8.0	14.5*	-0.3	-8.2	-2.9	0.2
Cc1ccc(C)c(OCCCNCc2ccccc2)c1	4.3	0.0	5.0	15.3*	1.1	-5.0	-5.1	0.1
